Laboratory results: ChEMBL document CHEMBL1914334, “Discovery and characterization of potent and selective 4-oxo-4-(5-(5-phenyl-1,2,4-oxadiazol-3-yl)indolin-1-yl)butanoic acids as S1P₁ agonists” (Bioorg Med Chem Lett, 2011)
In brackets after ≈: the same amount, converted by molar mass. Activity calls are given as the source filed them. No cut-off for these calls is given here.

Legend:
[1] = Agonist activity at dog S1P1 receptor expressed in HEK293 cells assessed as inhibition of forskolin-stimulated cAMP production after 1 hr by HTRF assay; assay type: functional, cell-based; settings: HEK293, 1 h
[2] = Metabolic stability in human liver microsomes assessed as half life; assay type: ADME, Microsome
[3] = target: Cytochrome P450 2C19 (Homo sapiens, UniProt P33261); assay: Inhibition of CYP2C19; assay type: ADME
Cytochrome P450 2C19, sequence (P33261 whole entry): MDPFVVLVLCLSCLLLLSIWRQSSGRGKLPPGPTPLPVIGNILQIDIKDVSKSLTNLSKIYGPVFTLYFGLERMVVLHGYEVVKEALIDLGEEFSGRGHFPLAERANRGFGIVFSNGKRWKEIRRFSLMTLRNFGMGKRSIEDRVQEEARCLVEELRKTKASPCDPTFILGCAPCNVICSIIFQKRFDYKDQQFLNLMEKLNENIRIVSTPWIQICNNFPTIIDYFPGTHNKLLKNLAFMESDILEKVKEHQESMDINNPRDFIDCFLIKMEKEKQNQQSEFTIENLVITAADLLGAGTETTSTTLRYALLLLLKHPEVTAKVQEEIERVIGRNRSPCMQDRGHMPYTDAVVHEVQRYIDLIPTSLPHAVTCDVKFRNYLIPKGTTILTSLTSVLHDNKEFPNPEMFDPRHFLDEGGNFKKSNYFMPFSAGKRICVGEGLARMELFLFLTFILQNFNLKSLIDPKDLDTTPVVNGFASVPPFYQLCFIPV

[4] = test system: Salmonella typhimurium; assay: Mutagenic activity in Salmonella Typhimurium TA1535 by Ames test in presence of S9 fraction; assay type: toxicity, organism-based; settings: salmonella enterica subsp. enterica serovar typhimurium
[5] = target: T1, Sphingosine 1-phosphate receptor 1 (Homo sapiens, UniProt P21453); assay: Agonist activity at human S1P1 receptor expressed in HEK293 cells assessed as inhibition of forskolin-stimulated cAMP production after 1 hr by HTRF assay; assay type: functional, cell-based
T1 sequence (P21453 whole entry): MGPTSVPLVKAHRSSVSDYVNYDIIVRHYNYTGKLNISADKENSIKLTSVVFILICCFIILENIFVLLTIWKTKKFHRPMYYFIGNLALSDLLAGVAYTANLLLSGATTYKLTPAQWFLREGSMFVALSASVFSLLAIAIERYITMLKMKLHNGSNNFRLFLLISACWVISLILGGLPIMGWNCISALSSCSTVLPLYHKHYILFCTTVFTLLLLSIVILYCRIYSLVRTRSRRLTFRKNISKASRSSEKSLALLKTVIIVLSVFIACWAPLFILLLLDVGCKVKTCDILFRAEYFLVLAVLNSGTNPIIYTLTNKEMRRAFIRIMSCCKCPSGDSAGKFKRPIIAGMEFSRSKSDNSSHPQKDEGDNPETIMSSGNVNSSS
How it was run: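 Human S1P₁ cAMP HTRF read-out; each EC₅₀ is the mean of three or more replicates.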

[6] = target: T2, Sphingosine 1-phosphate receptor 4 (Homo sapiens, UniProt O95977); assay: Agonist activity at recombinant human S1P4 receptor expressed in HEK293 cells after 2 hrs by beta-arrestin assay; assay type: functional, cell-based
T2 sequence (O95977 whole entry): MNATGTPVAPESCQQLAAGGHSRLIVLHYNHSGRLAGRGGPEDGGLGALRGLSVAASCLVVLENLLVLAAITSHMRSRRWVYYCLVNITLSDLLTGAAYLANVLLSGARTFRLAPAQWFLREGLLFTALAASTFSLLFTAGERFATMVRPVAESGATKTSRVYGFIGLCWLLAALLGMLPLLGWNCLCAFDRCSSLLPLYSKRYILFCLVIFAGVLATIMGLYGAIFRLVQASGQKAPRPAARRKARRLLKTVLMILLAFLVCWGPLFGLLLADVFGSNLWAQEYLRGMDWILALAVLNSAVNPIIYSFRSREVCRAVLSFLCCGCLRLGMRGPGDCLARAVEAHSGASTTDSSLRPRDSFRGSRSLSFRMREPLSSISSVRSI

[7] = target: T1, Sphingosine 1-phosphate receptor 1; assay: Agonist activity at recombinant human S1P1 receptor expressed in HEK293 cells after 2 hrs by beta-arrestin assay; assay type: functional, cell-based
[8] = Protein binding in rat; assay type: ADME, organism-based; settings: in vivo, read-out: PB (converted)
[9] = target: Sphingosine 1-phosphate receptor 1 (Mus musculus, UniProt O08530); assay: Agonist activity at mouse S1P1 receptor expressed in HEK293 cells assessed as inhibition of forskolin-stimulated cAMP production after 1 hr by HTRF assay; assay type: functional, cell-based
Sphingosine 1-phosphate receptor 1 (Mus musculus, UniProt O08530), sequence (O08530 whole entry): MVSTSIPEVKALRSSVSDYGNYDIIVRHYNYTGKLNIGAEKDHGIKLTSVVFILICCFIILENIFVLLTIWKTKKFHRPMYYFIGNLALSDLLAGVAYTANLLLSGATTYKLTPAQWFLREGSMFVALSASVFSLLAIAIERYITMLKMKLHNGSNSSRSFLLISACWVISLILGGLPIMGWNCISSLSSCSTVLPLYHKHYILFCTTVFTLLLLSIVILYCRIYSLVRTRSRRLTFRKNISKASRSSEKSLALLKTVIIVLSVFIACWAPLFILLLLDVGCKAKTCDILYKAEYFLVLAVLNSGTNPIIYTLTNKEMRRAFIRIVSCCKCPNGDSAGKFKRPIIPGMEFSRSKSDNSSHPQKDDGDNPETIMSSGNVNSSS

[10] = target: Cytochrome P450 3A4 (Homo sapiens, UniProt P08684); assay: Inhibition of CYP3A4; assay type: ADME
[11] = test system: Salmonella typhimurium; assay: Mutagenic activity in Salmonella Typhimurium TA97a by Ames test in absence of S9 fraction; assay type: toxicity, organism-based; settings: salmonella enterica subsp. enterica serovar typhimurium
[12] = AUC (0 to last) in Sprague-Dawley rat at 2 mg/kg, iv and 3 mg/kg, po; assay type: ADME, organism-based; settings: plasma
[13] = target: Cytochrome P450 2D6 (Homo sapiens, UniProt P10635); assay: Inhibition of CYP2D6; assay type: ADME
[14] = Protein binding in human; assay type: ADME, organism-based; settings: in vivo, read-out: PB (converted)
[15] = test system: Mus musculus; assay: Immunomodulatory activity BALB/C mouse assessed as induction of lymphopenia at 0.3 to 3 mg/kg, po after 24 hrs; assay type: functional, organism-based; settings: 1 to 10 mg/kg, in the assay text read “1 to 10 mg/kg” for “0.3 to 3 mg/kg”
[16] = test system: Salmonella typhimurium; assay: Mutagenic activity in Salmonella Typhimurium TA98 by Ames test in absence of S9 fraction; assay type: toxicity, organism-based; settings: salmonella enterica subsp. enterica serovar typhimurium
[17] = Half life in Sprague-Dawley rat at 2 mg/kg, iv and 3 mg/kg, po; assay type: ADME, organism-based; settings: in vivo
[18] = test system: Salmonella typhimurium; assay: Mutagenic activity in Salmonella Typhimurium TA1535 by Ames test in absence of S9 fraction; assay type: toxicity, organism-based; settings: salmonella enterica subsp. enterica serovar typhimurium
[19] = Terminal half life in mouse; assay type: ADME, organism-based; settings: in vivo, read-out: beta t1/2 (converted)
[20] = Agonist activity at monkey S1P1 receptor expressed in HEK293 cells assessed as inhibition of forskolin-stimulated cAMP production after 1 hr by HTRF assay; assay type: functional, cell-based; settings: Macaca mulatta, HEK293, 1 h
[21] = target: Sphingosine 1-phosphate receptor 1 (Rattus norvegicus, UniProt P48303); assay: Agonist activity at rat S1P1 receptor expressed in HEK293 cells assessed as inhibition of forskolin-stimulated cAMP production after 1 hr by HTRF assay; assay type: functional, cell-based
Sphingosine 1-phosphate receptor 1 (Rattus norvegicus, UniProt P48303), sequence (P48303 whole entry): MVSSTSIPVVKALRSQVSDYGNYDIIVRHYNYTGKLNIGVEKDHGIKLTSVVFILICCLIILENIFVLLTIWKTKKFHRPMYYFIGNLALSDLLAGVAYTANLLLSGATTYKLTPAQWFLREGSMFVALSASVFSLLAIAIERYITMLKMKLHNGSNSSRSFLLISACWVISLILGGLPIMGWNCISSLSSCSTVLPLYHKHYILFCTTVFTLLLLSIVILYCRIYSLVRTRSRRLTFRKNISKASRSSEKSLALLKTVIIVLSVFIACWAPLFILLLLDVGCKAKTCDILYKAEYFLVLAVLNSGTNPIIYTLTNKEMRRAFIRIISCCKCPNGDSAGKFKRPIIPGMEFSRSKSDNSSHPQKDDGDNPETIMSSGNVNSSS

[22] = target: Sphingosine 1-phosphate receptor 3 (Homo sapiens, UniProt Q99500); assay: Agonist activity at recombinant human S1P3 receptor expressed in HEK293 cells after 2 hrs by beta-arrestin assay; assay type: functional, cell-based
[23] = target: T3, Cytochrome P450 1A2 (Homo sapiens, UniProt P05177); assay: Inhibition of CYP1A2; assay type: ADME
T3 sequence (P05177 whole entry): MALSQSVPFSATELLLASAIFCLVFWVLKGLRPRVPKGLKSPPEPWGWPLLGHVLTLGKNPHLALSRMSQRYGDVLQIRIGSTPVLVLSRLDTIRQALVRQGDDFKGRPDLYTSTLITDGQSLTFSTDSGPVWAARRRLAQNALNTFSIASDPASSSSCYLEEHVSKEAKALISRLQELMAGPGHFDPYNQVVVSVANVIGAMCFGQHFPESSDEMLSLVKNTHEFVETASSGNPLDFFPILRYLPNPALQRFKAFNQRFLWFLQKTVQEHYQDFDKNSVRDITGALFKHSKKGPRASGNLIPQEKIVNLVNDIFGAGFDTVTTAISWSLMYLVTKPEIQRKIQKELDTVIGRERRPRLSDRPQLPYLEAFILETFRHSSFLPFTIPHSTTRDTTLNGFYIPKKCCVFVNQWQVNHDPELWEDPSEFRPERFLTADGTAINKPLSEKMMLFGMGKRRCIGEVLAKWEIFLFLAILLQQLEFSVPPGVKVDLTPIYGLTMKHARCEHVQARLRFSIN

[24] = test system: Salmonella typhimurium; assay: Mutagenic activity in Salmonella Typhimurium TA100 by Ames test in absence of S9 fraction; assay type: toxicity, organism-based; settings: salmonella enterica subsp. enterica serovar typhimurium
[25] = Clearance in Sprague-Dawley rat at 2 mg/kg, iv and 3 mg/kg, po; assay type: ADME, organism-based; settings: in vivo
[26] = target: Voltage-gated inwardly rectifying potassium channel KCNH2 (Homo sapiens, UniProt Q12809); assay: Displacement of [3H]astemizole from human ERG
Voltage-gated inwardly rectifying potassium channel KCNH2, sequence (Q12809 whole entry): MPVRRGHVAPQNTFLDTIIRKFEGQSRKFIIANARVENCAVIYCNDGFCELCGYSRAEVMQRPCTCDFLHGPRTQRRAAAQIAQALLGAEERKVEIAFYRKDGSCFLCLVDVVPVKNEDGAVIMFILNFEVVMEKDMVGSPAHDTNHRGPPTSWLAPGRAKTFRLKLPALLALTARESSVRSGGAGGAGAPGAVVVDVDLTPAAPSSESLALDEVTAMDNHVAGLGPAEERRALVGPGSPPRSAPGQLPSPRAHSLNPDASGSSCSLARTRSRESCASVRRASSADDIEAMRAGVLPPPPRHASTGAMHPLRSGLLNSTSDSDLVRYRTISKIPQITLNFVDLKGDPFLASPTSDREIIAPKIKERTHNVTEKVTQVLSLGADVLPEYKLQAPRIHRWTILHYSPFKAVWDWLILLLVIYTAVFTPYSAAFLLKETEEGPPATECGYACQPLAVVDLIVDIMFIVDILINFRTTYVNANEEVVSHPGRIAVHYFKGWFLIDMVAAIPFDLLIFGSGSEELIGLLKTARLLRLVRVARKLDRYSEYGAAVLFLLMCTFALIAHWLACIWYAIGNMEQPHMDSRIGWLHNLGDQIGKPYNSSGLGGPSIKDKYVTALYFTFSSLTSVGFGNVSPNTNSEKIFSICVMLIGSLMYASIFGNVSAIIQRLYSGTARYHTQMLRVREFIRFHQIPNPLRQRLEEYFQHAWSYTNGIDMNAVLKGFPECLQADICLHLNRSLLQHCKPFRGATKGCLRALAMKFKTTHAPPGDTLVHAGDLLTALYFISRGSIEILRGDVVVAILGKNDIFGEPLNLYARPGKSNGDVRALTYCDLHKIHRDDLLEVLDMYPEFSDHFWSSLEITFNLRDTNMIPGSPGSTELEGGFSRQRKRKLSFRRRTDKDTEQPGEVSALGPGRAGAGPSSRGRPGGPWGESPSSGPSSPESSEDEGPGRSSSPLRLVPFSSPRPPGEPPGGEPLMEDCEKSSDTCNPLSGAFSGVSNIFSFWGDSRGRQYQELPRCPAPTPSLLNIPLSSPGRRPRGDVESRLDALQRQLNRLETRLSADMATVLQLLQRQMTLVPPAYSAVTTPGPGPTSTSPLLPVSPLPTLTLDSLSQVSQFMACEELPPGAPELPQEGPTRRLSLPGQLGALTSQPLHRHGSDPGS

[27] = Metabolic stability in rat liver microsomes assessed as half life; assay type: ADME, Microsome
[28] = target: Sphingosine 1-phosphate receptor 2 (Homo sapiens, UniProt O95136); assay: Agonist activity at recombinant human S1P2 receptor expressed in HEK293 cells after 2 hrs by beta-arrestin assay; assay type: functional, cell-based
Sphingosine 1-phosphate receptor 2, sequence (O95136 whole entry): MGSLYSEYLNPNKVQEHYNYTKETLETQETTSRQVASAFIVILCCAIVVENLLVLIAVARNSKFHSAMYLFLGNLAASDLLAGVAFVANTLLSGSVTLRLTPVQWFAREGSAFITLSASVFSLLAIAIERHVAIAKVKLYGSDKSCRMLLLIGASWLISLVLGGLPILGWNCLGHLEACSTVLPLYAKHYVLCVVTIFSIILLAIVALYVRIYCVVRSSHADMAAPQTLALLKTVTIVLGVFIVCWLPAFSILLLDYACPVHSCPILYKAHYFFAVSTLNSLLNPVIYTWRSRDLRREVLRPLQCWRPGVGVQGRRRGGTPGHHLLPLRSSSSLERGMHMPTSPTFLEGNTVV

[29] = test system: Salmonella typhimurium; assay: Mutagenic activity in Salmonella Typhimurium TA100 by Ames test in presence of S9 fraction; assay type: toxicity, organism-based; settings: salmonella enterica subsp. enterica serovar typhimurium
[30] = test system: Salmonella typhimurium; assay: Mutagenic activity in Salmonella Typhimurium TA97a by Ames test in presence of S9 fraction; assay type: toxicity, organism-based; settings: salmonella enterica subsp. enterica serovar typhimurium
[31] = target: Cytochrome P450 2C9 (Homo sapiens, UniProt P11712); assay: Inhibition of CYP2C9; assay type: ADME
[32] = test system: Mus musculus; assay: Immunomodulatory activity in po dosed BALB/C mouse assessed as induction of lymphopenia after 16 hrs; assay type: functional, organism-based
How it was run: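 Male BALB/c mice were dosed orally at 1, 3 or 10 mg/kg, or with vehicle (0.5% methylcellulose in water). Blood was sampled up to 24 h post-dose for lymphocyte counts and plasma drug levels (mean ± SD). An indirect PK/PD model was fitted to give the blood concentration suppressing lymphocytes by 50%.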

[33] = target: hERG (KCNH2) (Homo sapiens, UniProt Q12809); assay: Inhibition of human ERG at 3 uM by patch clamp assay
hERG (KCNH2), sequence (Q12809 whole entry): as the sequence (Q12809 whole entry) above

[34] = Volume of distribution at steady state in Sprague-Dawley rat at 2 mg/kg, iv and 3 mg/kg, po; assay type: ADME, organism-based; settings: in vivo, read-out: Vdss
[35] = Tmax in Sprague-Dawley rat at 2 mg/kg, iv and 3 mg/kg, po; assay type: ADME, organism-based; settings: in vivo
[36] = test system: Salmonella typhimurium; assay: Mutagenic activity in Salmonella Typhimurium TA98 by Ames test in presence of S9 fraction; assay type: toxicity, organism-based; settings: salmonella enterica subsp. enterica serovar typhimurium
[37] = target: Sphingosine 1-phosphate receptor 5 (Homo sapiens, UniProt Q9H228); assay: Agonist activity at recombinant human S1P5 receptor expressed in HEK293 cells after 2 hrs by beta-arrestin assay; assay type: functional, cell-based
Sphingosine 1-phosphate receptor 5, sequence (Q9H228 whole entry): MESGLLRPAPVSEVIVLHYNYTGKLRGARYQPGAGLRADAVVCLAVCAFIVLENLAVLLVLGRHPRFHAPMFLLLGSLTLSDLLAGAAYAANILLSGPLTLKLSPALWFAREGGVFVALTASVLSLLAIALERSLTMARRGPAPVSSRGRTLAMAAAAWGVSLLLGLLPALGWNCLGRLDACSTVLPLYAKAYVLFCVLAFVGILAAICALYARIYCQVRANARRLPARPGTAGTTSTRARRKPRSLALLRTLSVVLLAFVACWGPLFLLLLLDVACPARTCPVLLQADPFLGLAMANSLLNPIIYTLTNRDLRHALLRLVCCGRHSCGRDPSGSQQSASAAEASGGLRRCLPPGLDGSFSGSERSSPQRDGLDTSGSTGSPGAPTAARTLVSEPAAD

[38] = Oral bioavailability in Sprague-Dawley rat at 3 mg/kg; assay type: ADME, organism-based; settings: in vivo
[39] = Cmax in Sprague-Dawley rat at 2 mg/kg, iv and 3 mg/kg, po; assay type: ADME, organism-based; settings: in vivo
[40] = AUC (0 to last) in Sprague-Dawley rat at 1 mg/kg, iv and 1.5 mg/kg, po; assay type: ADME, organism-based; settings: plasma
[41] = test system: Mus musculus; assay: Immunomodulatory activity BALB/C mouse assessed as induction of lymphopenia at 1 mg/kg, po after 5 hrs; assay type: functional, organism-based; design: dose 1 mg/kg
How it was run: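 Male BALB/c mice were given a single oral dose of 1.0 mg/kg or vehicle (0.5% methylcellulose). Blood lymphocytes were counted at one time point, 5 h post-dose, with n = 6 per dose group (mean ± SD). Lowering was judged relative to the vehicle group.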

[42] = Clearance in Sprague-Dawley rat at 1 mg/kg, iv and 1.5 mg/kg, po; assay type: ADME, organism-based; settings: in vivo
[43] = Oral bioavailability in Sprague-Dawley rat at 1.5 mg/kg; assay type: ADME, organism-based; settings: in vivo
[44] = Volume of distribution at steady state in Sprague-Dawley rat at 1 mg/kg, iv and 1.5 mg/kg, po; assay type: ADME, organism-based; settings: in vivo, read-out: Vdss
[45] = Cmax in Sprague-Dawley rat at 1 mg/kg, iv and 1.5 mg/kg, po; assay type: ADME, organism-based; settings: in vivo
[46] = Tmax in Sprague-Dawley rat at 1 mg/kg, iv and 1.5 mg/kg, po; assay type: ADME, organism-based; settings: in vivo
[47] = Half life in Sprague-Dawley rat at 1 mg/kg, iv and 1.5 mg/kg, po; assay type: ADME, organism-based; settings: in vivo

| SMILES | EC50 [1] | half-life [2] | IC50 [3] | Activity [4] | EC50 [5] | EC50 [6] | EC50 [7] | EC50 [9] | IC50 [10] | Activity [11] | IC50 [13] | fraction unbound [14] | Activity [16] | Activity [18] | EC50 [20] | EC50 [21] | EC50 [22] | IC50 [23] | Activity [24] | IC50 [26] | other results |
| --- | --- | --- | --- | --- | --- | --- | --- | --- | --- | --- | --- | --- | --- | --- | --- | --- | --- | --- | --- | --- | --- |
| N#Cc1cc(OC(F)(F)F)cc(-c2nc(-c3ccc4c(c3)CCN4C(=O)CCC(=O)O)no2)c1 | 0.7 nM | > 1 h | > 50000 nM | Non-toxic | 1.2 nM | 1330 nM | 31 nM | 1.1 nM | > 50000 nM | Non-toxic | > 50000 nM | 0.003 | Non-toxic | Non-toxic | 0.8 nM | 1 nM | > 100000 nM | > 50000 nM | Non-toxic | > 100000 nM | fraction unbound [8]: 0.007; AUC(0-t) [12]: 20200 ng·h/mL; Activity [15]: inactive; half-life [17]: 2.9 h; half-life [19]: 3 h; clearance [25]: 0.75 mL/min/kg; half-life [27]: > 1 h; EC50 [28]: > 100000 nM; Activity [29]: Non-toxic; Activity [30]: Non-toxic; IC50 [31]: > 50000 nM; IC50 [32]: 0.431 µg/mL (≈ 0.912 µM); inhibition at 3 µM [33]: 13%; Vd [34]: 0.275 L/kg; Tmax [35]: 2 h; Activity [36]: Non-toxic; EC50 [37]: 109 nM; bioavailability [38]: 32.8%; Cmax [39]: 3820 ng/mL |
| O=C(O)CCC(=O)N1CCc2cc(-c3noc(-c4cc(C(F)(F)F)cc(C(F)(F)F)c4)n3)ccc21 | 1.3 nM | > 1 h | > 50000 nM | Non-toxic | 4.6 nM | 160 nM | 39 nM | 1.4 nM | > 50000 nM | Non-toxic | > 50000 nM | 0.006 | Non-toxic | Non-toxic | 1.1 nM | 1.3 nM | 3100 nM | > 50000 nM | Non-toxic | > 100000 nM | AUC(0-t) [40]: 16000 ng·h/mL; Activity [41]: Active; clearance [42]: 0.633 mL/min/kg; bioavailability [43]: 50.2%; half-life [27]: > 1 h; EC50 [28]: > 100000 nM; Vd [44]: 0.564 L/kg; Cmax [45]: 1740 ng/mL; Activity [29]: Non-toxic; Activity [30]: Non-toxic; IC50 [31]: 34800 nM; inhibition at 3 µM [33]: < 10%; Activity [36]: Non-toxic; Tmax [46]: 3 h; EC50 [37]: 88 nM; half-life [47]: 8.5 h |
